Runt-SMMHC FRET – Runt domain-CBFb-SMMHC interaction inhibition | Q01196+Q13951 | Cerulean-Runt/Venus-CBFb-SMMHC FRET ratio 530/480, 1 h | inhibition, % at 20 µM | 220,000 compounds, 0.74% hits;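 active = mean inhibition across duplicate retests at 20 µM reaching about 50%, limit read from the data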;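 note: 0% = DMSO wells and 100% = wells with excess untagged CBFb-SMMHC; inhibitors lower the FRET ratio by blocking Runt binding to CBFb-SMMHC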
Target sequence (Q01196 whole entry, looked up, the tested form may be a part): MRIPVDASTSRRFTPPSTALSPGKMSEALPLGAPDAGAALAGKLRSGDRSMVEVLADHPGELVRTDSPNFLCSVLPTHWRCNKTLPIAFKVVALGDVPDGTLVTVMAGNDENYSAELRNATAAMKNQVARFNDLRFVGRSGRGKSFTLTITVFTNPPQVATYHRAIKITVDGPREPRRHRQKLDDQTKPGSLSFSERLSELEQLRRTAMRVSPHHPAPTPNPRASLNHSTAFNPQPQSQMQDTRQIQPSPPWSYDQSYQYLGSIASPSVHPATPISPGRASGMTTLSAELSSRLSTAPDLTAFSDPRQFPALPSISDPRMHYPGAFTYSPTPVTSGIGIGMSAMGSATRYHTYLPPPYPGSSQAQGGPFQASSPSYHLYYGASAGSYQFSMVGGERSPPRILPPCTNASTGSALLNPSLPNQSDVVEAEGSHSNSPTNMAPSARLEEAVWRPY
Target sequence (Q13951 whole entry, looked up, the tested form may be a part): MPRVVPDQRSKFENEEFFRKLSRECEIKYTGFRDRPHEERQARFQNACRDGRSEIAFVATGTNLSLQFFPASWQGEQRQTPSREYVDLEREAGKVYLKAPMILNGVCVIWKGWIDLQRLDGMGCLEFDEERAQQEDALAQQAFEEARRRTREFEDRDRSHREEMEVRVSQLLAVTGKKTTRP
RanGTP-Imp inh – inhibitors of RanGTP-importin-beta interaction, primary screen, biochemical, FRET, CFP-Ran, YFP-importin-beta, homogeneous. 300,000 compounds, 1.1% hits. inhibition, % (concentration not given with the values). AID 2216. cell-free CFP-Ran/YFP-importin-beta FRET ratio;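 active = more than half of the replicate wells show a fall in the fluorescence ratio signal beyond about 16%, limit read from the data, passing the limit was not always enough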;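 note: 0% = DMSO wells and 100% = Ran loaded with GDP instead of GTP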
p97 inhibitor – inhibitors of human p97 ATPase | recombinant p97 ATPase, Kinase-Glo ATP luminescence, 3 h | inhibition, % at 8 µM | 220,000 compounds, 0.42% hits | AID 1481; in the data active = inhibition above about 15%;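 note: 0% = DMSO vehicle and 100% = wells lacking enzyme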
Hck-Nef inh – inhibitors of human Hck kinase activated by Nef; P08631; Recombinant Hck-YEEI plus Nef, Z-Lyte FRET kinase assay; inhibition, % at 20 µM; 220,000 compounds, 0.68% hits; AID 463187;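 active = Hck-Nef kinase inhibition above about 50%, limit read from the data; inactive = inhibition below that limit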;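 note: 0% = DMSO with Hck plus Nef and 100% = Hck alone without Nef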
Runt-CBFb FRET – blocks binding of human RUNX1 Runt domain to CBFb; Q01196+Q13951; Cerulean-Runt/Venus-CBFb FRET ratio 530/480, 1 h; inhibition, % at 20 µM; AID 1496; 220,000 compounds, 0.46% hits;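 active = inhibition over about 50% at 20 µM in the single-dose screen, limit read from the data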;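 note: 0% = DMSO wells and 100% = excess unlabeled CBFb competitor control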
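Schedule: protein complex preformed 1 h, compound exposure 1 h, room temperature, dark; test system: Cerulean-labeled Runt domain protein; amount: 100 nM per protein; buffer or medium: Tris 50 mM pH 7.5, KCl, K2SO4, 0.01% BSA; read-out: loss of energy transfer signal; detection: FRET fluorescence; controls: 5 µM unlabeled CBFb as full-inhibition high control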
TbHK1 inh – blocks Trypanosoma brucei hexokinase 1 activity; inhibition, % at 10 µM; AID 1430; recombinant TbHK1, G6PDH-coupled NADH A340; 220,000 compounds, 0.11% hits;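 active = inhibition of 50% or more in the single-dose primary screen; inactive = inhibition below 50%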
p97 inh conf – human p97 ATPase inhibition, confirmation | shares compounds with p97 inhibitor | recombinant p97 ATPase, Kinase-Glo ATP luminescence | inhibition, % at 8 µM | 760 compounds, 44% hits;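 active = percent inhibition of p97 ATPase above a set limit, the primary screen's mean plus 3 SD, cut at about 15% in these data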;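 note: 0% = DMSO wells and 100% = wells lacking p97 protein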
RUNX1 CBFb TR – Runt-CBFb binding inhibition; 480 compounds, 20% hits; TR-FRET RUNX1 Runt domain-CBFb binding; inhibition, % at 20 µM; shares compounds with Runt-CBFb FRET; in the data active = inhibition above about 40%
YIC FRET counter – counter-screen: alters YIC FRET probe signal; shares compounds with RanGTP-Imp inh; 1,000 compounds, 40% hits; IC50, µM; AID 435026; Purified YIC probe, intramolecular FRET ratio YFP/CFP;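 active = fitted half-maximal inhibitory concentration no more than tenfold above the top dose tested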
Hck Nef conf – confirmation of Hck-Nef kinase inhibitors; shares compounds with Hck-Nef inh; Recombinant Hck-YEEI:Nef, Z-Lyte FRET kinase assay; calls only at 10 µM; 1,300 compounds, 28% hits; AID 463188;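 active = average inhibition of at least 50%, with Z-scores no higher than 3 in both the phospho-tyrosine peptide and fluorescence counterscreens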
An asterisk follows results filed as active; i = inactive; . = no result given; + = active, no number. An excerpt weighted towards active compounds, which were near 2.1% of everything screened.

SMILES	Runt-SMMHC FRET	RanGTP-Imp inh	p97 inhibitor	Hck-Nef inh	Runt-CBFb FRET	TbHK1 inh	others
COCCNC(=O)c1c(NC(=O)c2ccco2)n(Cc2ccccc2)c2nc3ccccc3nc12	98*	31*	-3	8	33	-16	YIC FRET counter=0.93*
COCCCn1c(N)c(C(=O)Nc2ccccc2)c2nc3ccccc3nc21	16	19*	-3	16	7	-19	YIC FRET counter=25*
COc1cc(CNCCc2c[nH]c3ccccc23)cc(OC)c1	.	-2	.	.	.	.
O=C(c1ccc(N2CCCCCC2)c([N+](=O)[O-])c1)N1CCC2(CC1)OCCO2	1	3	-1	19	-7	4
NC(=S)N/N=C/c1coc2ccccc2c1=O	2	0	-2	53*	1	-16	Hck Nef conf=i
CNS(=O)(=O)c1ccc(N=Cc2c(O)n(-c3cccc(C)c3)c(=O)[nH]c2=O)cc1	-21	-1	2	19	0	-13
CC(c1ccccc1)[n+]1ccccc1 (centres undefined)	.	4	.	.	.	.
C=CCn1c(O)c(C(C)=NCCc2ccccc2)c(=O)[nH]c1=O	-4	23*	1	-2	1	-2	YIC FRET counter=>50
O=c1[nH]c(O)c(Cc2ccc3c(c2)OCO3)c(=O)[nH]1	-1	-2	-1	11	1	7
O=C1NC(=O)N(Cc2ccccc2)C(=O)/C1=C\N1CCCc2ccccc21	48	27*	6	0	37	13	YIC FRET counter=>50
CN(C)[C@@H]1C(=O)C(C(N)=O)=C(O)[C@@]2(O)C(=O)C3=C(O)c4c(O)cccc4[C@@](C)(O)C3[C@H](O)C12 (some centres undefined)	.	-3	.	.	.	.
CN1CCC2(CC1)CC(NC=O)c1ccccc1O2 (centres undefined)	1	-5	1	23	0	6
Cc1ccc2c(c1Cl)NC(C(=O)O)C1CC(Sc3ccccc3[N+](=O)[O-])C(Cl)C21 (centres undefined)	-14	1	7	44	20	7
Cc1cccc(-n2c(O)c(/C=C/C=Nc3ccccc3)c(=O)[nH]c2=O)c1	75	34*	1	6	31	-9	YIC FRET counter=2.8*
CCOC(=O)c1ccccc1C(=O)OCC	.	6	.	.	.	.
O=[N+]([O-])NC1=NCN(Cc2ccco2)CN1Cc1ccco1	2	2	-1	-1	0	-1
CCN(CC)C(=O)c1ccc2c(c1)C1C(Cl)C(Sc3ccccc3[N+](=O)[O-])CC1C(C(=O)O)N2 (centres undefined)	2	1	-3	63*	11	-3	Hck Nef conf=i
COCCOC(=O)C1=C(C)OC(N)=C(C(=O)OC)C12C(=O)Nc1ccccc12 (centres undefined)	2	16*	-3	0	-1	-2	YIC FRET counter=>50
CCN(CC)CCN=Cc1c(O)n(CCc2ccccc2)c(=O)[nH]c1=O	3	1	7	62*	1	1	Hck Nef conf=i
CCC(C)n1c(O)c(/C=N/Nc2ccccc2)c(=O)[nH]c1=S (centres undefined)	-1	1	-1	-2	13	-28
O=C(O)Cn1cc(/C=C2\C(=O)NC(=O)N(Cc3ccco3)C2=O)c2ccccc21	-9	-2	5	74*	19	7	Hck Nef conf=i
CC(C)CCNC(=O)c1c(N)n(CC2CCCO2)c2nc3ccccc3nc12 (centres undefined)	20	93*	-2	58*	2	-28	Hck Nef conf=i
NS(=O)(=O)c1ccc(-c2ccc(C=C3C(=O)NC(=O)NC3=O)o2)cc1	.	-2	.	.	.	.
CCN1C(=O)NC(=O)/C(=C\c2cn(CC(=O)O)c3ccccc23)C1=O	.	1	.	.	.	.
CCC(C)C1NC(=O)C(C(C)=O)=C1O (centres undefined)	-2	-1	.	28	2	-9
SMILES	Runt-SMMHC FRET	RanGTP-Imp inh	p97 inhibitor	Hck-Nef inh	Runt-CBFb FRET	TbHK1 inh	others
C=CCn1c(O)c(C(C)=NCC2CCCO2)c(=O)[nH]c1=O (centres undefined)	1	2	-3	8	-1	-7
COc1ccc2c(C)c(CCC(=O)N3C[C@H]4C[C@@H](C3)c3cccc(=O)n3C4)c(=O)oc2c1	.	4	.	.	.	.
Cc1nn(Cc2ccccc2)c(C)c1C(=O)NCc1ccccc1F	-7	-1	1	0	.	5
Nc1c(C(=O)NCCc2ccccc2)c2nc3ccccc3nc2n1CCN1CCOCC1	91*	78*	-5	53*	58*	-15	RUNX1 CBFb TR=23;Hck Nef conf=i
O=C1NC(=O)C(=Cc2ccc(-c3ccccc3[N+](=O)[O-])o2)C(=O)N1	27	0	10	76*	20	-30	Hck Nef conf=+
Nc1c(C(=O)NCCN2CCOCC2)c2nc3ccccc3nc2n1Cc1ccccc1	81*	63*	35*	95*	78*	-29	p97 inh conf=0
CN1CCN(Cc2cn(C)c3ccccc23)CC1CCO (centres undefined)	.	-1	.	.	.	.
O=C(NCCN1CCOCC1)c1ccc(Cl)nc1Cl	0	10	-5	8	0	8
CCC(C)OC(=O)c1c(N)n(Cc2cccs2)c2nc3ccccc3nc12 (centres undefined)	94*	12	-2	7	53*	-3	RUNX1 CBFb TR=29
Nc1c(C(=O)NCCN2CCOCC2)c2nc3ccccc3nc2n1Cc1ccco1	.	64*	7	58*	72*	-13	Hck Nef conf=i
N#Cc1c(/N=C/c2ccc(O)cc2O)sc2c1C1CCN2CC1	59*	39*	0	4	64*	-13	YIC FRET counter=>26
C/C(CC(c1ccccc1)c1c(O)c2ccccc2oc1=O)=N\NC(N)=S (centres undefined)	4	3	4	-4	1	0
CCOC(=O)c1c(N)n(CCN2CCCCC2)c2nc3ccccc3nc12	99*	51*	0	29	41	-4	YIC FRET counter=45*
N#Cc1ccccc1NC(=O)CN1CC=C(c2ccccc2)CC1	-1	2	6	55*	-3	6	Hck Nef conf=i

Source: PubChem BioAssay (several laboratories)
